The test system of one data set is Caco-2 monolayers. Description: Caco-2 permeability assay. Format: in vitro ADME, Human. The gist of the method:
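Caco-2 cells grown in EMEM with 20% FBS and 1% PenStrep, then seeded on inserts for ~20 days to form confluent monolayers. Free test compound or its cyclodextrin complexes added apically; transport followed over 2 h, plus basolateral-to-apical for efflux. Controls: ranitidine (low), warfarin (high), talinolol (P-gp). Papp = (dQ/dt)/(C0×A); efflux ratio = Papp(B→A)/Papp(A→B). Integrity by TEER with lucifer yellow transport.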
(In general: Passage across Caco-2 layers is used to estimate intestinal permeability.)

For a further data set, the system named is intestinal mucosa. Description: Intestinal toxicity by histopathological scoring. Format: in vivo. The note with it: mice, oral, 10 mg/kg/d over 7 days. In outline:
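Mice given free test compound or cyclodextrin complexes orally at 10 mg/kg/d for 7 days; PBS group included. Intestine fixed in 10% formalin for 24 h, paraffin-embedded, sectioned at 5 μm and H&E stained. Duodenum examined at 20×. Mucosal damage graded: grade 0, normal villi; grade 1, subepithelial Gruenhagen's space at villus tips; higher grades follow.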

A further data set relates to advanced LUAD tumors. The note with it: cited from earlier work.
The conditions of data set [1]: cited from earlier work.
Another data set has as its system intestine. The note with it: mouse, in vivo, 10 mg/kg; cited from earlier work.

The structures appear in SMILES notation.

Take `Cc1cc(-c2ncc(CC(=O)Nc3ccc(-c4cnccn4)cn3)cc2C)ccn1` [LGK974]: the “permeability across Caco-2 monolayers” value in the data set on Caco-2 monolayers (A → B and B → A, 2 h) is on record as “high permeability”. Also, the “transepithelial electrical resistance (TEER) after treatment” value in the data set on Caco-2 monolayers (Caco-2 monolayers, 2 h treatment) is recorded as “did not decrease significantly”. Also, in the data set on intestinal mucosa, the “intestinal mucosal damage (histopathological scoring)” value was “Intestinal mucosal damage was observed”. Also, the “effect in mice with advanced LUAD tumors” value in the data set with advanced LUAD tumors was “suppressed Wnt target genes, inhibited tumor growth and proliferation, and extended survival”. Besides, in data set [1], the “solubility in aqueous environments” value was “poorly soluble”. Moreover, the “intestinal toxicity on oral administration” value in the data set on intestine is reported as “induces intestinal toxicity”.
